# This is a sample that favours compounds with a hit; in the whole collection about 2.3% have one here.
# NS3 helicase inh: blocks Hepatitis C virus NS3 helicase unwinding | NS3 helicase DNA unwinding, Cy5 molecular beacon fluorescence | inhibition, % at 10.9 µM | hit rate 0.56% among 290,000 | AID 1800;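 active = inhibition above the mean of all tested compounds plus 3 SD, set per campaign, cut at about 35% in these data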;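 also: 0% = DMSO wells and 100% = thioflavine S control wells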
#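 Test system: hepatitis C virus NS3 helicase domain fragment enzyme. Also added: annealed dual-labelled DNA beacon duplex, ATP-started. Timing: 60 min unwinding reaction at 25 °C after ATP addition. Technique: Cy5 fluorescence. Measure: % inhibition of unwinding.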
# EBV gp42 block: EBV gp42 inhibition | inhibition, % (tested at 21.74 µM) | hit rate 0.42% among 220,000 | AID 1085 | Fluorescence polarization binding assay, mP read-out; in the data active = inhibition above about 50%
# HCV core dimer: HCV core protein dimerization inhibition; TR-FRET GST/Flag-core106 dimerization, 1536-well; inhibition, % at 5 µM; hit rate 0.33% among 300,000;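 active = inhibition above the mean of all tested compounds plus 3 SD, set per screening campaign, cut at about 45% in these data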
#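 Assay system – GST-tagged and Flag-tagged HCV core protein residues 1-106 · Quantity – core106 proteins, GST 13.5 nM and Flag 17 nM · Benchmarks – unlabelled core106 and no-GST-core106 wells · Read-out basis – percent inhibition of core106 dimerization signal · Detection – time-resolved FRET, ex 340 nm, em 617 and 671 nm · Schedule – 4 h at 22.5 °C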
# ZTA counter: blocks Epstein-Barr virus ZTA, an EBNA-1 counter-screen; P03206; ZTA-DNA binding, fluorescence polarization; inhibition, % at 11 µM; hit rate 0.15% among 320,000; AID 2234; in the data active = inhibition above about 33%
# Target sequence (P03206 whole entry, looked up): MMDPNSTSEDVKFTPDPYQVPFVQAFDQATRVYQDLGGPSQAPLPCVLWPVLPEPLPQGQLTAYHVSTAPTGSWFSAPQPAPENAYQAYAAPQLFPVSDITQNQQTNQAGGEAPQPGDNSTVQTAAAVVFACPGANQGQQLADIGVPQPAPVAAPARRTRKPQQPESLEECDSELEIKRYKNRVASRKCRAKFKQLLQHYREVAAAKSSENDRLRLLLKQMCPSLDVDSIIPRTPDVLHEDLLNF
# EBNA-1 inhibitor: blocks EBNA-1 binding to DNA; EBNA-1 DNA binding, fluorescence polarization; inhibition, % at 14.8 µM; hit rate 0.34% among 300,000; in the data active = inhibition above about 28%
# GPR7 antag: antagonists of human GPR7 (neuropeptides B/W receptor 1); P48145; GPR7-expressing cells, fluorescence antagonist assay; inhibition, % at 4.4 µM; hit rate 1.1% among 290,000; AID 1861; in the data active = inhibition above about 16%, passing the limit was not always enough;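 also: cells stimulated with the agonist NPW; 0% = agonist with vehicle and 100% = vehicle without agonist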
# GPR7 antag cf: confirmation of human GPR7 antagonists | hit rate 52% among 2,400 | AID 1952 | inhibition, % at 4.4 µM | shares compounds with GPR7 antag | GPR7-expressing cells, calcium fluorescence antagonist mode; in the data active = inhibition above about 24%;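 also: stimulated with the GPR7 agonist NPW; 0% = agonist plus vehicle and 100% = vehicle alone without agonist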
# MCHR1 antag: MCHR1 (human) antagonism in GPR7 counter-screen; shares compounds with GPR7 antag; hit rate 62% among 2,400; MCHR1-expressing cells, fluorescence antagonist assay; inhibition, % at 4.4 µM; in the data active = inhibition above about 22%;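 also: 0% = vehicle with agonist and 100% = vehicle without agonist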
# Active calls of the source: *; x = no result shown.
SMILES,NS3 helicase inh,EBV gp42 block,HCV core dimer,ZTA counter,EBNA-1 inhibitor,GPR7 antag,GPR7 antag cf,MCHR1 antag
COC(=O)C1=C(C)N=C2SC(C#N)=C(N)N2C1c1cc(OC)c(OC)c(OC)c1 (centres undefined),-2,-8,-3,-10,-9,28*,-4,-5
COC(=O)CCN(C1CCCCC1)S(=O)(=O)c1ccc(S(=O)(=O)NC2CCCCC2)cc1,2,7,3,0,2,40*,51*,32*
CC(C)CC(=O)N1CCN(c2ccc([N+](=O)[O-])c(NCc3ccccc3)c2)CC1,-19,x,20,-2,12,36*,26*,45*
COc1ccc([N+](=O)[O-])cc1N(CC(O)CN(C)C)S(=O)(=O)c1ccc(C)cc1 (centres undefined),4,-5,-2,13,-3,-4,x,x
Cc1ccnc(Nc2nc(-c3ccc(O)c(O)c3)cs2)c1,-10,x,-17,-18,-1,41*,57*,48*
CCOC(=O)c1n[nH]c(=O)c2ccccc12,-1,-15,-1,7,-1,-16,x,x
CCOc1ccc(-c2ccc(/C=C3/C(=N)N4C=CSC4=NC3=O)o2)c([N+](=O)[O-])c1,10,-5,6,4,-5,-10,x,x
CCN(CC#CCC(O)(c1ccccc1)C1CCCC1)C(C)C (centres undefined),-4,-13,4,14,4,29*,3,-1
CC(C)Cc1ccc(C(C)C(=O)OCC(=O)c2c[nH]c3ccccc23)cc1 (centres undefined),-16,4,3,0,6,34*,67*,78*
Cc1c(S(=O)(=O)N(C)C2CCCCC2)c(=O)n(C)c(=O)n1C,x,x,0,2,-2,x,x,x
CCCCn1c(=O)[nH]c(=O)c2c1nc(-c1ccc(OCC)cc1)n2CC,-9,x,5,-9,-10,-1,x,x
CCCCc1noc2c1/C(=N\O)CC(c1ccccc1)C2 (centres undefined),-3,-9,2,21,4,41*,36*,23*
O=C(NS(=O)(=O)Oc1cccc(F)c1)OC[C@@H]1CCCN2CCCCC12 (some centres undefined),22,x,-4,2,-12,23*,-11,10
O=C(NCC(=O)N(c1ccccc1F)C(C(=O)NC1CCCC1)c1cccnc1)c1ccco1 (centres undefined),-1,x,3,-1,3,4,x,x
Cc1c(C(N)=O)sc2ncn(CC(=O)NCCc3ccccc3)c(=O)c12,-5,-9,-8,0,15,-5,x,x
CCc1ccccc1N=C1S/C(=C/c2ccccc2OCC(=O)N2CCOCC2)C(=O)N1C,-3,3,-1,-1,8,-13,x,x
S=C(NCc1ccccc1)Nc1ccc(Cl)cc1,-6,-3,-1,7,6,21*,18,43*
CC(=O)N1CCc2cc(S(=O)(=O)NC(C(=O)N3CCN(c4ccccc4F)CC3)C(C)C)ccc21 (centres undefined),x,x,0,-1,11,x,x,x
Cc1cc(NC(=O)CCC(=O)N(Cc2ccco2)C2(C(=O)NC3CCCCC3)CCCCC2)no1,8,x,1,-11,0,5,x,x
Cc1cccc(N(CC(=O)NC2CCCCC2)C(=O)CCCC(=O)Nc2ccccn2)c1C,-12,x,9,-1,3,29*,21,12
CN1CCCC(CN2c3ccccc3Sc3ccccc32)C1 (centres undefined),-98,x,-6,9,-1,35*,51*,34*
O=C(COc1ccccc1C(=O)O)Nc1nc2ccc([N+](=O)[O-])cc2s1,4,-10,0,-10,-1,-13,x,x
CCCCSc1nc2c(cc1C#N)CCC2,5,-11,3,9,8,-6,x,x
O=C(Nc1cccc(-n2cnnn2)c1)c1cc(Cl)ccc1Cl,1,x,4,-6,-5,1,x,x
CC(C)CC(=O)NC(Nc1ccc([N+](=O)[O-])cc1)C(Cl)(Cl)Cl (centres undefined),-5,-12,-9,-11,5,26*,14,45*
Clc1ccc(-c2nc(Cc3ccccc3Cl)no2)cc1,1,-7,5,3,-3,9,x,x
C/C(CC(=O)Nc1cccc2c1CCCC2)=N\NC(=O)c1ccccc1N,5,-4,2,3,0,25*,15,6
COc1ccc(C)cc1NC(=O)C/C(C)=N/NC(=O)Cc1cccc2ccccc12,15,x,-6,-5,-11,12,x,x
O=C(NCCSc1c[nH]c2ccccc12)c1c(F)cccc1F,-5,-12,2,5,1,23*,33*,33*
